Assay [1] deals with Hepatocyte growth factor receptor (Homo sapiens, UniProt P08581). Put plainly: Inhibition of c-Met (unknown origin) using poly (Glu, Tyr) 4:1 as substrate after 30 mins by HTRF assay. A general note: In TR-FRET formats the signal depends on donor and acceptor labels being close together.
The subject of assay [2] is HT-29. Put plainly: Cytotoxicity against human HT-29 cells after 72 hrs by MTT assay. To be noted: HT-29, 72 h.
Assay [3] deals with A549. The assay can be described thus: Cytotoxicity against human A549 cells after 72 hrs by MTT assay. Conditions: A549, 72 h. A general note: Tetrazolium assays rely on reduction of a dye to a coloured formazan, in cell work by metabolically active cells.
For a further assay, the system named is NCI-H460. The assay can be described thus: Cytotoxicity against human H460 cells after 72 hrs by MTT assay. The format is functional, cell-based. To be noted: NCI-H460, 72 h. An outline of the steps:
(§1)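 Cells grown in MEM with 10% FBS. About 4 × 10³ cells per well, incubated 24 h at 37°C in 5% CO₂. Compound added at the indicated final concentrations, then 72 h culture. MTT at […] final for 4 h at 37°C. Three independent experiments; IC50 reported as mean.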

Assay [4] has as its system U-87 MG. The assay can be described thus: Cytotoxicity against human U87MG cells after 72 hrs by MTT assay. The assay is classed as functional, cell-based, U-87MG ATCC. In a few lines:
as §1

The subject of assay [5] is HT-29. Put plainly: Potency index, ratio of foretinib IC50 to compound IC50 for human HT-29 cells. The assay is classed as functional.
The test system of assay [6] is A549. Put plainly: Potency index, ratio of foretinib IC50 to compound IC50 for human A549 cells. The format is functional.
The nature of assay [7]: Potency index, ratio of foretinib IC50 to compound IC50 for human H460 cells. The format is functional.
Assay [8] relates to U-87 MG. Put plainly: Potency index, ratio of foretinib IC50 to compound IC50 for human U87MG cells. The format is functional, U-87MG ATCC.
For assay [9], the target named is T1, Receptor-type tyrosine-protein kinase FLT3 (Homo sapiens, UniProt P36888).
T1 sequence (P36888 whole entry): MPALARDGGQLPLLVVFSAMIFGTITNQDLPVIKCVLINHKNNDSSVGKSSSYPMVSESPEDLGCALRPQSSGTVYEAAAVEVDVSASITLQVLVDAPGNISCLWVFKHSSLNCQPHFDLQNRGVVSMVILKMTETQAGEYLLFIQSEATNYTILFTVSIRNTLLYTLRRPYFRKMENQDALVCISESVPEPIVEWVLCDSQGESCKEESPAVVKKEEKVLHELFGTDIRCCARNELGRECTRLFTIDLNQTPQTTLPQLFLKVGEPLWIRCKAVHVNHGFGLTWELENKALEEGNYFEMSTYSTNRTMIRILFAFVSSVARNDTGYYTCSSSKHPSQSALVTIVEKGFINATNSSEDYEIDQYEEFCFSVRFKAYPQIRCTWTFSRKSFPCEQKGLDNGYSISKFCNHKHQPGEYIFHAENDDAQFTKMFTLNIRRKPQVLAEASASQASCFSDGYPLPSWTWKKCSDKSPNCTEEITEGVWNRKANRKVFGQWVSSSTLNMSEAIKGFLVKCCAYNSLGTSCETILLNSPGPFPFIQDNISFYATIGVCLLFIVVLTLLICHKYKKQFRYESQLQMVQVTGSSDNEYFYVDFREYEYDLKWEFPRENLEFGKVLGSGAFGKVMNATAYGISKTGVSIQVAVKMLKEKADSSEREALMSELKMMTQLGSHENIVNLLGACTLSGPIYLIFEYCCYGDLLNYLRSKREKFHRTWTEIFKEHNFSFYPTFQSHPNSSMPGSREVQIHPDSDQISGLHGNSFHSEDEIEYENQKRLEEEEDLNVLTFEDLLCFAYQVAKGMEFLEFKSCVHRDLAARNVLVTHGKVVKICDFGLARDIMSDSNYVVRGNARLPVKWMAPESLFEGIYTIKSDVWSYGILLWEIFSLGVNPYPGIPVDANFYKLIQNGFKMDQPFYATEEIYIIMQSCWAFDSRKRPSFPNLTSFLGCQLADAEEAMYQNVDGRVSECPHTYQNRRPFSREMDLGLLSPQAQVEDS
Put plainly: Inhibition of Flt-3 (unknown origin) using poly (Glu, Tyr) 4:1 as substrate after 30 mins by HTRF assay. An outline of the steps: (§2)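 Purified kinase protein added to start the reaction on preloaded poly(Glu,Tyr) 4:1 substrate at 20 µg/mL. ATP 10 mM solution in HEPES 50 mM pH 7.0 buffer with DTT, MgCl₂, MnCl₂ and 0.1% NaN₃. Compounds added in 1% DMSO. Reaction run 30 min at 25°C, stopped with Streptavidin-XL665 plus Tk antibody cryptate, read at 320/615 nm. Percent inhibition taken against enzyme-free and full-enzyme controls; IC50 from inhibition curves.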

The target in assay [10] is Platelet-derived growth factor receptor beta (Homo sapiens, UniProt P09619). The assay can be described thus: Inhibition of PDGFRbeta (unknown origin) using poly (Glu, Tyr) 4:1 as substrate after 30 mins by HTRF assay. In a few lines: as §2
Sequence of Platelet-derived growth factor receptor beta (P09619 whole entry): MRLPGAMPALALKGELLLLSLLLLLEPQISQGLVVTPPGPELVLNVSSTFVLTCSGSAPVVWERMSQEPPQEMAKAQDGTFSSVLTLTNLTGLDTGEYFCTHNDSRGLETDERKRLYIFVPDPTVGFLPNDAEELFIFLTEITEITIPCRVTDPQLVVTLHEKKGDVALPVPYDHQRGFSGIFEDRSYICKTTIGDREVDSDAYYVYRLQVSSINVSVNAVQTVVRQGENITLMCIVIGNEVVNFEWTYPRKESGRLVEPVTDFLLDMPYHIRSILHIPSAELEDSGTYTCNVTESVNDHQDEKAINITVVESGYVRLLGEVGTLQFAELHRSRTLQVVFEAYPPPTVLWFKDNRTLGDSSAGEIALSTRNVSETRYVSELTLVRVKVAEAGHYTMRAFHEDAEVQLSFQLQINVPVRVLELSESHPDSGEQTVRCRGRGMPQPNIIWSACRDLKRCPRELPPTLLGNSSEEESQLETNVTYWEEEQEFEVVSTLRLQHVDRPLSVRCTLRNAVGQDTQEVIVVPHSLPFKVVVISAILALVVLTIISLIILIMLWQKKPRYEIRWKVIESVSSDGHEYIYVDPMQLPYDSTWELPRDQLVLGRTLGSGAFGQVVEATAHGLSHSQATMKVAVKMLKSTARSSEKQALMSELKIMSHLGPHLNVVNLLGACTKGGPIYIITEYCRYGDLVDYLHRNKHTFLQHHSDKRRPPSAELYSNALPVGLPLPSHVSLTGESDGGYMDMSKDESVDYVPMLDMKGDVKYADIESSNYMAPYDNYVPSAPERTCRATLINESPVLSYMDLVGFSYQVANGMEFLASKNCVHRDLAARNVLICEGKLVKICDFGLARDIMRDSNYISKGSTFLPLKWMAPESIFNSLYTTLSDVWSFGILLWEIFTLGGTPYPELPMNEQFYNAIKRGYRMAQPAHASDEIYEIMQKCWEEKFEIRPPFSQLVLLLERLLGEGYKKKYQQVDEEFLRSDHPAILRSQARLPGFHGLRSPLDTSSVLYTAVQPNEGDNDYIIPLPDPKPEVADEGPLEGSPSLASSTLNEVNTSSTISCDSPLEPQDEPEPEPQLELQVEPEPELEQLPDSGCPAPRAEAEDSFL
Assay [11] addresses Mast/stem cell growth factor receptor Kit (Homo sapiens, UniProt P10721). The assay can be described thus: Inhibition of c-Kit (unknown origin) using poly (Glu, Tyr) 4:1 as substrate after 30 mins by HTRF assay. An outline of the steps:
as §2

For assay [12], the target named is Vascular endothelial growth factor receptor 2 (Homo sapiens, UniProt P35968). The assay can be described thus: Inhibition of VEGFR-2 (unknown origin) using poly (Glu, Tyr) 4:1 as substrate after 30 mins by HTRF assay. In a few lines: as §2
Sequence of Vascular endothelial growth factor receptor 2 (P35968 whole entry): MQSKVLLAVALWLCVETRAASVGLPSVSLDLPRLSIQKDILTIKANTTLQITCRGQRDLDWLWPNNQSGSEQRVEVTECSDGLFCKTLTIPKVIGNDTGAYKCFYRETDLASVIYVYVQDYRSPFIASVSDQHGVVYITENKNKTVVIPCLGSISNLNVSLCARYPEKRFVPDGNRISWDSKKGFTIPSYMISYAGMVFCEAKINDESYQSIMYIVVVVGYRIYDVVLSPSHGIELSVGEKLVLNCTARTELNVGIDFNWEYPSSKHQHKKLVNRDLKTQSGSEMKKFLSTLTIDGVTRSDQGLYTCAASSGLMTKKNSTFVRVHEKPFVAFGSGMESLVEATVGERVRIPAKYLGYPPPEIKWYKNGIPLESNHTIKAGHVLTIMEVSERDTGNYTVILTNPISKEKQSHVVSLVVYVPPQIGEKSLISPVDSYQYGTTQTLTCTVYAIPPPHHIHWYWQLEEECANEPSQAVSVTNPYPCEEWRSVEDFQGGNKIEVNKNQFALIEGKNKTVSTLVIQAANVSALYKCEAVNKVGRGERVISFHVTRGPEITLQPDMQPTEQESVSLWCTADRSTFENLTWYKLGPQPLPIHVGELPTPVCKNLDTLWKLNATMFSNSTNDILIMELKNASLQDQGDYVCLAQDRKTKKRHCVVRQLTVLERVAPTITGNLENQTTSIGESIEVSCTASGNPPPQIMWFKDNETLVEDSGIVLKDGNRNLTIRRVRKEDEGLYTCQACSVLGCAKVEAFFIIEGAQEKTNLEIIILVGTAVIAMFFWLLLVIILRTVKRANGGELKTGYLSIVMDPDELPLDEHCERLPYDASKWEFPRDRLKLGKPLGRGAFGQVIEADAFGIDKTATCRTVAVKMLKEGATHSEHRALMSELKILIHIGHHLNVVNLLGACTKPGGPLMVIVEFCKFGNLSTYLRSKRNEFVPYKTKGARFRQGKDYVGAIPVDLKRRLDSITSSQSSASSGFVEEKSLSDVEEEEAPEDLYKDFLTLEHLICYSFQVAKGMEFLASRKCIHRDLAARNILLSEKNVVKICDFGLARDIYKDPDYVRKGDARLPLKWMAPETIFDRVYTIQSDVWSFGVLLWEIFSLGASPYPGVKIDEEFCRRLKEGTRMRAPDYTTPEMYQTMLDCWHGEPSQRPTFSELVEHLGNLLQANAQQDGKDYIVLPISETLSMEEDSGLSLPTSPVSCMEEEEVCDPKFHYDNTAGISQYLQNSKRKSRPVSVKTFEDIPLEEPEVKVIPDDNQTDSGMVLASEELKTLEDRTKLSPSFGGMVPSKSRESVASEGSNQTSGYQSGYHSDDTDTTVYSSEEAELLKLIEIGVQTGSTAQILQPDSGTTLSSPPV
In assay [13] the target is Epidermal growth factor receptor (Homo sapiens, UniProt P00533). Put plainly: Inhibition of EGFR (unknown origin) using poly (Glu, Tyr) 4:1 as substrate after 30 mins by HTRF assay. An outline of the steps:
as §2

Sequence of Hepatocyte growth factor receptor (P08581 whole entry): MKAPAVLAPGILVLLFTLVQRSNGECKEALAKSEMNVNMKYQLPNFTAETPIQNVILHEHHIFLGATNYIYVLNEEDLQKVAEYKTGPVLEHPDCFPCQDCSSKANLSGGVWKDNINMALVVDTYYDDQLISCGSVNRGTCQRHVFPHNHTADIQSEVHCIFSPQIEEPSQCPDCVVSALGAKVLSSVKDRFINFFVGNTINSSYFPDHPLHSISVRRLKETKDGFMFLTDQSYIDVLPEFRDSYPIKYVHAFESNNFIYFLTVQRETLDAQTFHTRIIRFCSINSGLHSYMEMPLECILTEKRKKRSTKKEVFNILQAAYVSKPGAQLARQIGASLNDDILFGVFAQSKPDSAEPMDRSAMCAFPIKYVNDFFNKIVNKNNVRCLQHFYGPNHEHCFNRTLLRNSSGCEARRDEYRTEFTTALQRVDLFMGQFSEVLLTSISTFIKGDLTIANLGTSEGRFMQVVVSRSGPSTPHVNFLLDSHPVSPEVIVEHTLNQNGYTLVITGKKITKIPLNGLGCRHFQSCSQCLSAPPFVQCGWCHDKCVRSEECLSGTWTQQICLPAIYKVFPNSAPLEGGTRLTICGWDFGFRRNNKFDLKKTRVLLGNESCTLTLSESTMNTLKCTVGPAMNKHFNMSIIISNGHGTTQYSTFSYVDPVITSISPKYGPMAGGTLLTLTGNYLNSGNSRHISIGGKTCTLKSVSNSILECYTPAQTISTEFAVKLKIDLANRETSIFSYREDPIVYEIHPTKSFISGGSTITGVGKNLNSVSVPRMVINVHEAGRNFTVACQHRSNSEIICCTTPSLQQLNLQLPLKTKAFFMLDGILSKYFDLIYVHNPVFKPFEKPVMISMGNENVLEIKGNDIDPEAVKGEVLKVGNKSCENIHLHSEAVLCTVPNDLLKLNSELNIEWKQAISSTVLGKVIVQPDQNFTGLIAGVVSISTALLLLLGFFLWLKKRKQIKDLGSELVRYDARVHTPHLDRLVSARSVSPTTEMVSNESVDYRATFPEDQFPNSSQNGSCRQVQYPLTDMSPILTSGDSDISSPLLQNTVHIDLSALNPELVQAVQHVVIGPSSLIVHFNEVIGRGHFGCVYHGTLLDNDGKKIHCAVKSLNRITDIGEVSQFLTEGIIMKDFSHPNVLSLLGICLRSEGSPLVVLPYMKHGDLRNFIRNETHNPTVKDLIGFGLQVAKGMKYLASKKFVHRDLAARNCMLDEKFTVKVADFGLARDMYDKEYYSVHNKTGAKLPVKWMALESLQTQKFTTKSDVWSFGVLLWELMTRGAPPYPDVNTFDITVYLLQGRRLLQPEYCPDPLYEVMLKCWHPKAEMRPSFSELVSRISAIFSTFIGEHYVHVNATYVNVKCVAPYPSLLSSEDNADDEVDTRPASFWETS
Sequence of Mast/stem cell growth factor receptor Kit (P10721 whole entry): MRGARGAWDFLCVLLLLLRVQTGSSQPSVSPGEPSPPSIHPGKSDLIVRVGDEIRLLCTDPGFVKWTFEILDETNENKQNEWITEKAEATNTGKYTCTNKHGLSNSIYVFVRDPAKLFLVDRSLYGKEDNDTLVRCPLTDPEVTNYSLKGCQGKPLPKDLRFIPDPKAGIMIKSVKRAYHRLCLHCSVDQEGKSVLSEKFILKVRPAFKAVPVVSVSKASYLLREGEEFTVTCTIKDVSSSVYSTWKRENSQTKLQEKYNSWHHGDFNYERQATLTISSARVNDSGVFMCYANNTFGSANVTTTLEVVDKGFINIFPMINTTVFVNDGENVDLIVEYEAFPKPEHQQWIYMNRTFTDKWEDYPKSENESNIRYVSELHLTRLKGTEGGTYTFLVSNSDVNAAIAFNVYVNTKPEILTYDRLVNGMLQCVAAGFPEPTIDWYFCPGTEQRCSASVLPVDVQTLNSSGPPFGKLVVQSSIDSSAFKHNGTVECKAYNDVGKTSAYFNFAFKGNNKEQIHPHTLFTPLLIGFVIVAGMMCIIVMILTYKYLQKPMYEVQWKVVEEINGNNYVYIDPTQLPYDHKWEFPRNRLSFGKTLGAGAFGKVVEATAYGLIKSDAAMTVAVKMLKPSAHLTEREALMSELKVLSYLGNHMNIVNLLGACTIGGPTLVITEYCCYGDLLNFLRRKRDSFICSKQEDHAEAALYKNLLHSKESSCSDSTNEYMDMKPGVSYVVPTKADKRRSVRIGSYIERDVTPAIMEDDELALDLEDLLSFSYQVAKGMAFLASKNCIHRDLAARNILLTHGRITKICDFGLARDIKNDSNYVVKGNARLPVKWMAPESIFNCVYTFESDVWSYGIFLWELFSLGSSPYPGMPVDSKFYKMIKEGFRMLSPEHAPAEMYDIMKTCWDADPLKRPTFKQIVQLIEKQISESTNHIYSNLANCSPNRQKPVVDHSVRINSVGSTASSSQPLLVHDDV

The molecule `Cc1ccc(C)c(-n2nc(C(=O)Nc3ccc(Oc4ccnc5c4ccn5C)cc3)c(C)cc2=O)c1` yielded an IC50 in assay [1] of 41.3 nM.
Same read-out and setting: in the case of `Cc1cc(=O)n(-c2ccccc2F)nc1C(=O)Nc1ccc(Oc2ccnc3[nH]ccc23)cc1` it was 12.6 nM; in that of `Cc1ccc(C)c(-n2nc(C(=O)Nc3ccc(Oc4ccnc5[nH]ccc45)cc3)c(C)cc2=O)c1`, 33.5 nM.
For `Cc1cc(=O)n(-c2ccc(Br)cc2F)nc1C(=O)Nc1ccc(Oc2ccnc3[nH]ccc23)cc1`, the IC50 in assay [1] came to 41.2 nM.
On to `Cc1cc(=O)n(-c2ccccc2C(F)(F)F)nc1C(=O)Nc1ccc(Oc2ccnc3c2ccn3C)cc1`, for which, in [1], the half-inhibitory concentration (IC50) was found to be 46.3 nM.
Consider `Cc1cc(=O)n(-c2ccc(F)cc2)nc1C(=O)Nc1ccc(Oc2ccnc3[nH]ccc23)c(F)c1`, for which the half-inhibitory concentration (IC50) in assay [1] came to 1.06 nM; in the assay with HT-29 [2], 39 nM; with A549 [3] it was 46 nM; with NCI-H460, 91 nM; with U-87 MG [4], 0.76 µM; in assay [9] it was 1.32 nM. Further, the IC50 in [10] is 3.26 nM; in assay [11], 318 nM; in assay [12], 672 nM; in assay [13], 725 nM. The “Ratio IC50” value in the assay with HT-29 [5] is reported as 6.4; with A549 [6] it was 7.8; in [7], 3.2; with U-87 MG [8] it was 1.3.
On to `Cc1cc(=O)n(-c2cccc(F)c2)nc1C(=O)Nc1ccc(Oc2ccnc3[nH]ccc23)cc1`, for which the concentration for half-maximal inhibition (IC50) in [1] came to 11.6 nM; in the assay on HT-29 [2], 210 nM; in the assay on A549 [3] it was 420 nM; in the assay on NCI-H460 it was 190 nM; with U-87 MG [4] it was 3.42 µM.
Consider `Cc1cc(=O)n(-c2ccc(Cl)cc2Cl)nc1C(=O)Nc1ccc(Oc2ccnc3[nH]ccc23)c(F)c1`, for which, in [1], the IC50 amounted to 22.4 nM.
`Cc1cc(=O)n(-c2ccc(F)cc2)nc1C(=O)Nc1ccc(Oc2ccnc3c2ccn3C)cc1` gave an IC50 in assay [1] of 9.21 nM.
The same measure, in the same setting: in the case of `Cc1cc(=O)n(-c2cccc(C(F)(F)F)c2)nc1C(=O)Nc1ccc(Oc2ccnc3[nH]ccc23)cc1` it was 35.3 nM.
On the same count and under the same terms, the result for `Cc1cc(=O)n(-c2ccccc2)nc1C(=O)Nc1ccc(Oc2ccnc3[nH]ccc23)cc1` reads 18.3 nM.
`Cc1cc(=O)n(-c2cccc(C(F)(F)F)c2)nc1C(=O)Nc1ccc(Oc2ccnc3c2ccn3C)c(F)c1`: the IC50 in assay [1] was 29.3 nM; in the assay on HT-29 [2], 360 nM; in the assay on A549 [3] it was 620 nM; with NCI-H460, 520 nM; in the assay on U-87 MG [4] it was 2.31 µM.
For `Cc1ccccc1-n1nc(C(=O)Nc2ccc(Oc3ccnc4[nH]ccc34)c(F)c2)c(C)cc1=O`, the IC50 in [1] came to 10.3 nM.
Still for that read-out and setting: in the case of `Cc1cc(=O)n(-c2ccc(F)c(Cl)c2)nc1C(=O)Nc1ccc(Oc2ccnc3c2ccn3C)cc1` it was 45.3 nM.
With `Cc1cc(=O)n(-c2ccccc2F)nc1C(=O)Nc1ccc(Oc2ccnc3c2ccn3C)cc1`, half-maximal inhibition in assay [1] (IC50) required 14.4 nM.
Molecule `Cc1cc(=O)n(-c2ccccc2C(F)(F)F)nc1C(=O)Nc1ccc(Oc2ccnc3[nH]ccc23)cc1` returned an IC50 in assay [1] of 39.5 nM.
Same read-out and setting: the result for `COc1ccc(-n2nc(C(=O)Nc3ccc(Oc4ccnc5[nH]ccc45)cc3)c(C)cc2=O)cc1` reads 46.9 nM; that for `Cc1cc(=O)n(-c2ccc(F)c(Cl)c2)nc1C(=O)Nc1ccc(Oc2ccnc3[nH]ccc23)cc1`, 42.2 nM.
On the same count and under the same terms, the result for `Cc1cc(=O)n(-c2ccc(Br)cc2F)nc1C(=O)Nc1ccc(Oc2ccnc3[nH]ccc23)c(F)c1` reads 18.2 nM.
Same read-out and setting: in the case of `Cc1cc(=O)n(-c2cccc(F)c2)nc1C(=O)Nc1ccc(Oc2ccnc3[nH]ccc23)c(F)c1` it was 5.61 nM; in that of `Cc1cc(=O)n(-c2cccc(C(F)(F)F)c2)nc1C(=O)Nc1ccc(Oc2ccnc3c2ccn3C)cc1`, 32.2 nM; in that of `Cc1cc(=O)n(-c2cccc(Br)c2)nc1C(=O)Nc1ccc(Oc2ccnc3c2ccn3C)cc1`, 10.5 nM.
In turn, `Cc1cc(=O)n(-c2ccc(Cl)cc2Cl)nc1C(=O)Nc1ccc(Oc2ccnc3c2ccn3C)cc1` yielded a concentration for half-maximal inhibition (IC50) in assay [1] of 49.2 nM. This IC50 is about 4.7-fold higher than that of the molecule before.
Same read-out and setting: the result for `Cc1cc(=O)n(-c2ccccc2F)nc1C(=O)Nc1ccc(Oc2ccnc3[nH]ccc23)c(F)c1` reads 5.02 nM; that for `COc1ccc(-n2nc(C(=O)Nc3ccc(Oc4ccnc5[nH]ccc45)c(F)c3)c(C)cc2=O)cc1`, 18.3 nM.
Turning to `Cc1cc(=O)n(-c2cccc(F)c2)nc1C(=O)Nc1ccc(Oc2ccnc3c2ccn3C)cc1`, the 50% inhibitory concentration (IC50) was determined as 15.3 nM in [1]; 320 nM with HT-29 [2]; 410 nM in the assay on A549 [3]; 320 nM in the assay with NCI-H460; 8.82 µM with U-87 MG [4].
Molecule `Cc1cc(=O)n(-c2ccc(Br)cc2F)nc1C(=O)Nc1ccc(Oc2ccnc3c2ccn3C)cc1` had an IC50 in [1] of 36.2 nM.
Still for that read-out and setting: in the case of `Cc1ccccc1-n1nc(C(=O)Nc2ccc(Oc3ccnc4[nH]ccc34)cc2)c(C)cc1=O` it was 19.1 nM; in that of `Cc1cc(=O)n(-c2ccccc2C(F)(F)F)nc1C(=O)Nc1ccc(Oc2ccnc3[nH]ccc23)c(F)c1`, 11.2 nM; in that of `Cc1cc(=O)n(-c2ccc(Cl)cc2Cl)nc1C(=O)Nc1ccc(Oc2ccnc3[nH]ccc23)cc1`, 56.3 nM.
For the molecule `Cc1cc(=O)n(-c2ccc(F)cc2)nc1C(=O)Nc1ccc(Oc2ccnc3[nH]ccc23)cc1`, the half-maximal inhibitory concentration (IC50) in assay [1] worked out at 8.42 nM; in the assay on HT-29 [2] it was 140 nM; in the assay with A549 [3], 230 nM; in the assay on NCI-H460 it was 160 nM; with U-87 MG [4] it was 5.46 µM.
With `Cc1cc(=O)n(-c2ccccc2)nc1C(=O)Nc1ccc(Oc2ccnc3c2ccn3C)cc1`, in [1], the 50% inhibitory concentration (IC50) came to 19.5 nM.

In general, IC50 refers to the concentration that inhibits the measured activity by half.

Source of the values: ChEMBL document CHEMBL4033630, “Discovery of novel 7-azaindole derivatives bearing dihydropyridazine moiety as c-Met kinase inhibitors” (Eur J Med Chem, 2017).
